Reference: ChEMBL document CHEMBL3392992, “Synthesis, antiproliferative activity, and in silico insights of new 3-benzoylamino-benzo[b]thiophene derivatives” (Eur J Med Chem, 2015)

Key:
[1] = test system: HeLa; assay: Toxicity against human HeLa cells assessed as effect on cell membrane integrity at 1 to 20 uM after 48 hrs by trypan blue dye exclusion method; assay type: cell-based
[2] = test system: HeLa; assay: Antiproliferative activity against human HeLa cells assessed as reduction in cell proliferation after 48 hrs by MTT assay; assay type: functional
How it was run: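 HeLa cells grown with FBS, 2 mM L-glutamine, penicillin/streptomycin at 37 °C, 5% CO2, seeded at 1.0 × 10^4 cells/cm2 (approx.). After 24 h, medium switched to 5% FBS medium with compounds diluted from 20 mM DMSO stocks, 50 to 0.05 µM, final DMSO ≤0.25% (vehicle control). Incubated 48 h. MTT 0.5 mg/mL for 4 h at 37 °C, formazan dissolved in DMSO, OD 570 nm. GI50 by linear regression of percent growth vs control. Three experiments, each in quadruplicate.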

[3] = test system: HeLa; assay: Induction of cell cycle arrest in human HeLa cells assessed as increase in accumulation at subG0/G1 phase after 24 to 48 hrs by propidium iodide staining based flow cytometry; assay type: functional; conditions: TDE = time-dependent effect

Row | Compound | Activity [1] | GI50 [2] [µM] | Activity [3]
1 | CCOC(=O)c1sc2ccc(NCc3nc[nH]c3C)cc2c1NC(=O)c1ccc(C(F)(F)F)cc1 | Non-toxic | 12.8 | –
2 | CCOC(=O)c1sc2ccc(N)cc2c1NC(=O)c1ccc(C)cc1 | Non-toxic | 24.4 | –
3 | CCOC(=O)c1sc2ccc(NCc3nc[nH]c3C)cc2c1NC(=O)c1ccc(C)cc1 | Non-toxic | 11.4 | –
4 | CCOC(=O)c1sc2ccc(N)cc2c1NC(=O)c1ccccc1 | Non-toxic | > 50 | –
5 | CCOC(=O)c1sc2ccc(NCc3c[nH]cn3)cc2c1NC(=O)c1ccc(C(F)(F)F)cc1 | Non-toxic | 16.8 | –
6 | CCOC(=O)c1sc2ccc(N)cc2c1NC(=O)c1ccc(C(F)(F)F)cc1 | Non-toxic | 6.68 | –
7 | CCOC(=O)c1sc2ccc(NCc3nc[nH]c3C)cc2c1NC(=O)c1ccc(F)c(Cl)c1 | Non-toxic | 2.91 | tde
8 | CCOC(=O)c1sc2ccc(NCc3c[nH]cn3)cc2c1NC(=O)c1cc(OC)c(OC)c(OC)c1 | Non-toxic | 6.79 | –
9 | CCOC(=O)c1sc2ccc(NCc3c[nH]cn3)cc2c1NC(=O)c1ccccc1 | Non-toxic | 17.9 | –
10 | CCOC(=O)c1sc2ccc(N)cc2c1NC(=O)c1cc(OC)c(OC)c(OC)c1 | Non-toxic | 4.66 | tde
11 | CCOC(=O)c1sc2ccc(NCc3c[nH]cn3)cc2c1NC(=O)c1ccc(F)c(Cl)c1 | Non-toxic | 10.7 | –
12 | CCOC(=O)c1sc2ccc(N)cc2c1NC(=O)c1ccc(F)c(Cl)c1 | Non-toxic | 12.3 | –
13 | CCOC(=O)c1sc2ccc(N)cc2c1NC(=O)c1ccc(OC)cc1 | Non-toxic | > 50 | –
14 | CCOC(=O)c1sc2ccc(NCc3nc[nH]c3C)cc2c1NC(=O)c1ccc(OC)cc1 | Non-toxic | 8.22 | –
15 | CCOC(=O)c1sc2ccc(NCc3nc[nH]c3C)cc2c1NC(=O)c1ccccc1 | Non-toxic | 23.3 | –
16 | CCOC(=O)c1sc2ccc(NCc3c[nH]cn3)cc2c1NC(=O)c1ccc(C)cc1 | Non-toxic | 11.7 | –
17 | CCOC(=O)c1sc2ccc(NCc3nc[nH]c3C)cc2c1NC(=O)c1cc(OC)c(OC)c(OC)c1 | Non-toxic | 2.23 | tde
18 | CCOC(=O)c1sc2ccc(NCc3c[nH]cn3)cc2c1NC(=O)c1ccc(OC)cc1 | Non-toxic | 12.9 | –
